From ChEMBL document CHEMBL1157654, “Synthesis and in vitro biological evaluation of carbon-11-labeled quinoline derivatives as new candidate PET radioligands for cannabinoid CB2 receptor imaging” (Bioorg Med Chem, 2010)

Key:
Cannabinoid receptor 1 [1] = biological target: T1, Cannabinoid receptor 1 (Homo sapiens, UniProt P21554); assay: Displacement of [3H]CP-55940 from CB1 receptor at 10 uM
Cannabinoid receptor 2 [2] = biological target: T2, Cannabinoid receptor 2 (Homo sapiens, UniProt P34972); assay: Displacement of [3H]CP-55940 from CB2 receptor at 10 uM
Cannabinoid receptor 1 [3] = biological target: T1, Cannabinoid receptor 1; assay: Displacement of [3H]CP-55940 from CB1 receptor
Summary of the method: (§1)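 Radioligand competition binding at CB1 or CB2 with [³H]CP55940; CP55940 reference. Ki (nM) obtained from non-linear regression of competition binding isotherms (secondary assay).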

Cannabinoid receptor 2 [4] = biological target: T2, Cannabinoid receptor 2; assay: Displacement of [3H]CP-55940 from CB2 receptor; summary of the method: as §1
[5] = Selectivity ratio of Ki for CB1 receptor to Ki for CB2 receptor
Summary of the method: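 Ratio of CB1 Ki to CB2 Ki, both from [³H]CP55940 competition binding (pH 7.4 Tris–HCl/EDTA/MgCl₂/BSA buffer) with Ki fitted by non-linear regression of competition isotherms.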

T2 sequence (P34972 whole entry): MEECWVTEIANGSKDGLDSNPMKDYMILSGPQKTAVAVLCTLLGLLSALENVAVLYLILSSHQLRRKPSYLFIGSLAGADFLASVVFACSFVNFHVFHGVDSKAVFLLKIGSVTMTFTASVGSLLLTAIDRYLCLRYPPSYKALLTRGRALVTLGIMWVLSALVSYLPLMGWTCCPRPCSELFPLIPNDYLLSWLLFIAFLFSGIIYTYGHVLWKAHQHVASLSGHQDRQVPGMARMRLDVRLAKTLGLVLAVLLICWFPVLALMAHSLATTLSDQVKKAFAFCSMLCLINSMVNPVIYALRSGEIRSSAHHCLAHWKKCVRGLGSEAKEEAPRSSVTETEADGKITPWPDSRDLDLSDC
T1 sequence (P21554 whole entry): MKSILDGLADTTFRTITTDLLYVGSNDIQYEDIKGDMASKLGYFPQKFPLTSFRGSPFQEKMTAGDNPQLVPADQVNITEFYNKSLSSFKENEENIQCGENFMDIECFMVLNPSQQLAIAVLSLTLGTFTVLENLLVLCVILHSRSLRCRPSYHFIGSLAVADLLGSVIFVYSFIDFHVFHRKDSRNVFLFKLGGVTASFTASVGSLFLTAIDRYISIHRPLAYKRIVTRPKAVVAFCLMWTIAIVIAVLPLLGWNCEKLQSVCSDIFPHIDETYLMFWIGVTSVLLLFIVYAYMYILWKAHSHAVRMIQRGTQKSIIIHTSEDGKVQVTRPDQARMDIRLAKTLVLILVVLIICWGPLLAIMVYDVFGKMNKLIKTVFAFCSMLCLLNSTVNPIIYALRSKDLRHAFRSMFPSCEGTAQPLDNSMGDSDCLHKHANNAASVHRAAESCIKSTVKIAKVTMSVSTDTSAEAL

Compound | Activity (Cannabinoid receptor 1 [1]) | Activity (Cannabinoid receptor 2 [2]) | Ki (Cannabinoid receptor 1 [3]) | Ki (Cannabinoid receptor 2 [4]) | Ratio Ki [5]
CCCCCOc1c(OC)ccc2cc(C(=O)NCCc3ccccc3)c(=O)[nH]c12 | 63.4% | 103% | 0.196 µM | 0.00692 µM | 28.3
CCCCCOc1c(OC)ccc2cc(C(=O)NCCCc3ccccc3)c(=O)[nH]c12 | 51.4% | 104% | 0.323 µM | 0.0103 µM | 31.3
CCCCCOc1c(OC)ccc2cc(C(=O)NCCc3ccc(OC)cc3)c(Cl)nc12 | 71% | 65.9% | > 10 µM | 1.33 µM | > 7.51
CCCCCOc1c(OC)ccc2cc(C(=O)NCCc3ccc(Cl)cc3)c(=O)[nH]c12 | -9% | 102% | > 10 µM | 0.00937 µM | > 1070
CCCCCOc1c(OC)ccc2cc(C(=O)NCCCc3ccccc3)c(Cl)nc12 | 66.3% | 59.2% | > 10 µM | 1.07 µM | > 9.36
CCCCCOc1c(OC)ccc2cc(C(=O)NCCc3ccc(F)cc3)c(Cl)nc12 | 64.8% | 104% | 2.88 µM | 0.0238 µM | 121
CCCCCOc1c(OC)ccc2cc(C(=O)NCCc3ccc(F)cc3)c(=O)[nH]c12 | 26.3% | 101% | > 10 µM | 0.0054 µM | > 1850
CCCCCOc1c(OC)ccc2cc(C(=O)NCCc3ccc(OC)cc3)c(=O)[nH]c12 | 68.7% | 102% | 0.733 µM | 0.0279 µM | 26.2
CCCCCOc1c(OC)ccc2cc(C(=O)NCCc3ccccc3)c(Cl)nc12 | 73.7% | 86.3% | > 10 µM | 0.497 µM | > 20.1
CCCCCOc1c(OC)ccc2cc(C(=O)NCCc3ccc(Cl)cc3)c(Cl)nc12 | 34.4% | 74.1% | > 10 µM | 1.01 µM | > 9.92
